HCT116 PTEN-null: growth suppression of PTEN-null HCT116, primary screen, cell-based, CellTiter-Glo | HCT116 PTEN-null viability, 60 h; stronger effect = lower value | viability, % at 10 µM | 140,000 compounds, 1.2% hits | AID 827, 2007;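 active = viability at or below a set limit, 4 SD under the median of all tested compounds, cut at about 3.7% in these data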;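 also: PTEN knockout HCT116 line with beta catenin targeted HCT116 as companion control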
Lmaj promast: Leishmania major promastigote growth inhibition, primary screen. Leishmania major promastigotes, resazurin fluorescence viability. inhibition, % at 10 µM. 200,000 compounds, 9% hits. AID 1063, 2008; in the data active = inhibition above about 50%;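 also: promastigotes grown with compound for 44 hours at 28 °C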
TNAP inh noacc: human TNAP enzyme inhibitors, primary screen, biochemical, luminescent, no phosphate acceptor, uHTS | Alkaline phosphatase, tissue-nonspecific isozyme (Homo sapiens), P05186 | purified TNAP, CDP-star luminescence, 30 min | inhibition, % at 20 µM | 200,000 compounds, 0.26% hits | AID 1012, 2008;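 active = tissue-nonspecific alkaline phosphatase inhibition above about 50% at 20 µM in the single-dose screen, limit read from the data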;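 also: 0% = DMSO negative control and 100% = EDTA positive control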
Target sequence (P05186 whole entry, looked up): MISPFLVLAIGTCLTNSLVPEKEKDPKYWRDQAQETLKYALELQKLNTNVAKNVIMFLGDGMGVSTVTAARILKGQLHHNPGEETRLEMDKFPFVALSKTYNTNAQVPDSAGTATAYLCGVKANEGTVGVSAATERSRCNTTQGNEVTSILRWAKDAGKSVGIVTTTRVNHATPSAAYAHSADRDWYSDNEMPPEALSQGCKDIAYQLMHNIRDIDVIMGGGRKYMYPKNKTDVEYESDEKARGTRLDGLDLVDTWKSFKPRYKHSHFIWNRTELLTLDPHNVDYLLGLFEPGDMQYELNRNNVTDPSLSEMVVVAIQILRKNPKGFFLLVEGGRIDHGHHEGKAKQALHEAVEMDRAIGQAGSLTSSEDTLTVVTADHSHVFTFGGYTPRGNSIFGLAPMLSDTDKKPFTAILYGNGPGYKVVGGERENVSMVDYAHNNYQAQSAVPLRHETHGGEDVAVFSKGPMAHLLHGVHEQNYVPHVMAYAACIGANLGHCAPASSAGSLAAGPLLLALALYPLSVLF
TNAP act hiacc: TNAP activators at high phosphate acceptor level, primary screen, biochemical, luminescence, uHTS | activation factor at 20 µM | purified TNAP, CDP-star luminescence, 1 M DEA, 30 min; stronger effect = higher value; 0 = EDTA background, 1 = DMSO-only activity | 200,000 tested, under 10 active;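 active = activation factor at least 2 at 20 µM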
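Measured by: Luminescent substrate turnover signal | Test system: Human TNAP | Input: TNAP 1/800 final | Dosing: 20 µM single point | Schedule: 30 min, room temperature | Controls: EDTA wells as negative control, DMSO wells as positive control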
bCat KO growth: primary screen for growth suppressors in beta-catenin knockout HCT116 cells (colon tumor, human); HCT116 beta-catenin knockout viability, CellTiter-Glo, 60 h; stronger effect = lower value; viability, % at 10 µM; 140,000 compounds, 1.5% hits; AID 818, 2007;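 active = viability at or under a set limit, the compound median less 4 SD, cut at about 6% in these data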;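 also: 0% = Hyamine 1622 control at 20 µM and 100% = untreated cell control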
TNAP inh hi DEA: human TNAP enzyme inhibitors, primary screen, biochemical, luminescent, high phosphate acceptor level, uHTS; purified TNAP, CDP-star luminescence, 1 M DEA; AID 1135, 2008; 200,000 compounds, 0.03% hits; inhibition, % at 20 µM;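 active = over 50% inhibition of tissue-nonspecific alkaline phosphatase at 20 µM in the single-dose screen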;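 also: plate controls were DMSO wells for no effect and EDTA-quenched wells as full inhibition for full effect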
The depositor's hits bear a star; nt = no result shown. A selection: hits, their analogues and other compounds. The true share with any hit is near 9.6%.

SMILES	HCT116 PTEN-null	Lmaj promast	TNAP inh noacc	TNAP act hiacc	bCat KO growth	TNAP inh hi DEA
N=c1c2c(-c3ccccc3)c(-c3ccccc3)oc2ncn1CCCN1CCOCC1	42.9	86.8*	7.3	1.1	40.8	-8.3
Cc1[nH]ccc(=O)c1Oc1ncc(C(F)(F)F)cc1Cl	nt	15.7	-14.6	1	nt	-2.9
CCOC(=O)n1c(=O)n(Cc2ccccc2C)c2ccccc21	nt	10.7	-6.2	1	nt	-1.3
COc1ccc(-n2nc3c(c2NC(=O)c2ccc(S(=O)(=O)N4CCOCC4)cc2)CS(=O)C3)cc1 (stereo not given)	nt	-2.1	-3.7	1.1	nt	-7.1
O=C(COc1cccc2ccccc12)N1c2ccccc2CCc2ccccc21	42.7	-12.8	4.1	1.1	62.9	-5.6
Cc1cc(NC(=S)Nc2ccccc2)ccc1Br	83.6	97.2*	3.8	1.1	89.3	-5.5
CN(C)CCCN(Cc1cc2cc3c(cc2[nH]c1=O)OCO3)C(=S)Nc1ccccc1	nt	-1.6	0.3	1	nt	-1.7
Cc1ccsc1/C=N/NC(=O)CNC(=O)c1cccc([N+](=O)[O-])c1C	nt	11.1	-6.6	1	nt	-4.1
CCOc1ccc(-n2c(=O)[nH]cc(C(=O)Nc3ccc(OC)c(OC)c3)c2=O)cc1	nt	-6.1	-3.2	1	nt	-3.3
Cc1ccc(CNCc2cccnc2)cc1	101.0	92.7*	0.4	1	101.5	-3.4
Cc1cccn2c(/C=N/OCc3cccc(F)c3)c(-c3ccc(Cl)cc3)nc12	64.5	56.1*	-0.7	1	65.3	4.5
O=C(c1ccc2c(=O)n3c(nc2c1)CCCCC3)N1CCN(C(c2ccccc2)c2ccccc2)CC1	58.7	39.7	-2.1	1	72.1	-4.2
S=C(NC1CCCCC1)N1CCn2cccc2C1c1cccnc1 (stereo not given)	nt	97.6*	-9.1	1	nt	-0.2
CCOc1cc(C=O)c(Br)cc1OC1CCCC1	86.3	83.5*	-2.6	1	94.3	-0.4
O=C(COc1ccc(Cl)cc1[N+](=O)[O-])N/N=C/c1cccs1	nt	1.7	4.7	1	nt	2.0
COc1ccc(/C=N/N(Cc2ccccc2)c2ccccc2)cc1O	nt	2.7	-5.0	1	nt	-0.7
Cc1ccccc1Nc1nc(N)nc(COC(=O)/C=C/c2ccco2)n1	nt	11.0	-1.4	1	nt	0.8
CCOC(=O)Cc1nnc(NC(=O)C(CC)Sc2nnc3c4ccccc4n(C)c3n2)s1 (stereo not given)	102.0	-9.8	-4.0	1	98.4	-3.5
Cc1cccc(C)c1NC(=O)NC1CC2CCC(C1)N2Cc1cccs1 (stereo not given)	101.5	-0.2	-14.4	1.1	96.6	-5.4
Cc1ccc(Cl)cc1Nc1nc(-c2sc(NC(=O)c3ccco3)nc2C)cs1	6.6	49.9	-4.8	1	7.9	-3.7
Cc1nc2ccccc2c2oc(C(=O)NCCN3CCCCC3C)cc12 (stereo not given)	54.5	4.5	-17.6	1	56.2	-4.5
CCN(CC)S(=O)(=O)c1ccc(N2CCOCC2)c(NC(=O)c2c3c(nc4ccccc24)CCC3)c1	92.6	-2.3	-13.9	1	92.4	2.1
COc1ccc(-c2cc(=O)c(C(=O)c3ccc(C)cc3)n[nH]2)cc1	nt	-4.2	-8.6	1	nt	0.8
C=CCc1cc(Cl)ccc1OCCNCCCOC	95.1	99.5*	-9.9	1	99.0	-2.8
Cc1ccc(-c2cc(C(=O)N/N=C/c3ccco3)n[nH]2)s1	101.5	4.0	68.0*	0.9	101.7	13.0
SMILES	HCT116 PTEN-null	Lmaj promast	TNAP inh noacc	TNAP act hiacc	bCat KO growth	TNAP inh hi DEA
CCN(CCCNC(=O)c1ccc(N2CCCC2=O)cc1)c1cccc(C)c1	60.1	79.5*	-8.2	1	38.1	-0.7
Cc1c(-c2ccccc2)oc2c(C(=O)N3CCN(c4ccc([N+](=O)[O-])cc4)CC3)cccc2c1=O	66.5	24.6	-9.8	1	75.2	3.3
COC(=O)c1ccc(/C=N/N2CCN(Cc3ccc(C)cc3C)CC2)cc1	50.2	83.9*	-0.7	1	46.0	1.6
O=C(CSc1cccc[n+]1[O-])c1cc2ccccc2o1	2.7*	94.8*	-11.1	1	4.7*	-4.9
COc1ccc(-c2coc3cc4oc(=O)c5ccccc5c4cc23)cc1F	6.4	1.2	-2.4	1	4.5*	0.9
CCc1ccc(C(=O)COC(=O)C(Cc2ccccc2)NC(=O)c2ccc(Cl)cc2)cc1 (stereo not given)	94.4	75.2*	-3.2	1	99.8	2.4
COc1ccc(/C=N/Nc2cc(C)nc(-n3nc(C)cc3C)n2)cc1	4.7	95.5*	-28.5	1	6.2	-0.4
CCOC(=O)c1ccc(NC(=S)NCCCN2CCOCC2)cc1	nt	0.3	-1.6	1	nt	-0.4
COc1cccc(/C=N/Nc2cc(Cl)nc(C)n2)c1O	nt	-1.2	-85.4	1	nt	2.0
Cc1ccc(-c2nn(-c3ccccc3)cc2/C=N/NC(=O)CSc2nnc(C)n2-c2ccccc2)cc1	3.4*	29.4	-4.6	1	3.6*	-3.5
COC(=O)c1ccc2nc(Nc3nc4c(F)cc(F)cc4s3)sc2c1	62.2	51.5*	-161.5	1	84.5	-1.6
COCCN1CCN(c2cc(-c3ccccc3)nc3cc(-c4cccc(F)c4)nn23)CC1	19.4	87.4*	-6.0	1.1	20.1	-8.4
CN1CCN(c2nc(-c3cc4ccccc4o3)cs2)CC1	86.5	68.5*	-7.1	1	87.0	-3.2
O=C(NNc1nc2cc3c(cc2s1)OCO3)c1cccc(F)c1	0.2*	55.3*	-4.6	1	0.6*	4.6
c1ccc(Nc2ccccc2Nc2ccccn2)nc1	96.4	25.9	-5.3	1	92.9	-1.7
CC(C)c1ccc2c(c1)C(c1ccc(N3CCOCC3)cc1)=NNC(c1cccs1)=N2	57.4	82.6*	-6.8	1.1	76.2	-5.5
CCOC(=O)/C(C#N)=C/c1cc2ccccc2nc1Cl	22.1	3.7	-10.5	1	15.7	-1.7
CC(C)(C)c1ccc(-c2csc(NC(=O)CN3C(=O)NC4(CCCCC4)C3=O)n2)cc1	30.8	98.7*	-8.8	1.1	37.4	-8.6
COc1ccccc1OCCSc1nnc(C)n1-c1ccccc1	105.1	73.0*	-15.2	1.1	94.0	-6.3
O=S(=O)(c1cnc[nH]1)N1CCc2ccccc21	92.7	61.4*	8.7	0.8	87.5	16.0

Screens from PubChem BioAssay.
